Screening results (PubChem BioAssay)
aDG glyco up = alpha-DG glycosylation activation; activation, % at 10 µM; Pro5-aDG cells, alpha-DG glycosylation AlphaScreen (IIH6); 0% Pro5, 100% B10-LARGE cell signal; AID 624168; hit rate 0.22% among 360,000;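 active = activation of at least 8% versus controls, or a plate z-score of at least 8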;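 also: Pro5 are CHO cells carrying HIG-tagged alpha-DG that lacks glycosylation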
GRIN3A LBD mod = modulates the human NR3A ligand-binding domain. NR3A LBD differential scanning fluorimetry, Tm shift; 0% = protein alone, 100% = glycine-bound protein. Tm shift relative to glycine control, % at 25 µM. hit rate 2.5% among 340,000. AID 1259313;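 active = melting temperature shift of at least 10% of the positive control shift, at one fixed dose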
XBP1 UPR activ = adaptive UPR (XBP1) activation. CHO-XBP1 luciferase reporter, IRE1-XBP1 UPR activation, luminescence; percent of tunicamycin response, DMSO as zero. activation, % at 20 µM. hit rate 0.33% among 330,000. AID 463104;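 active = versus positive control, 20 µM dose yields 30% or more activation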;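 also: 100% = tunicamycin at 10 µg/mL and 0% = DMSO only wells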
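Assay system: CHO-XBP1 luciferase reporter cells; Schedule: 6 h treatment, 37 °C; Detection: glow luminescence from Steady-Glo reagent; Benchmarks: high control tunicamycin 10 µg/mL final, low control DMSO vehicle only.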
CHOP inh = blocks CHOP induction under ER stress; CHO-K1 CHOP-promoter luciferase, tunicamycin-induced, 15-18 h; inhibition, % at 10 µM; hit rate 3.8% among 220,000; AID 2732;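 active = compounds that reduced the stress-induced luciferase reporter signal by more than about 70% of percent inhibition, limit read from the data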;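 also: 0% = tunicamycin plus vehicle and 100% = wells without tunicamycin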
CHOP UPR activ = apoptotic UPR (CHOP) activation | AID 449763 | CHO-CHOP luciferase reporter, luminescence; percent of tunicamycin response over DMSO baseline | hit rate 0.34% among 330,000 | activation, % at 10 µM;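 active = at 10 µM dose, activation of 40% or more, normalized to positive control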;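 also: 100% = tunicamycin at 10 µg/mL and 0% = DMSO alone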
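Dosing – one dose, 10 µM in 0.5% DMSO · System – CHO-CHOP cells, stable luciferase reporter of PERK-eIF2a-CHOP signalling · Input – 500 cells/well · Control set – tunicamycin 10 µg/mL final as positive, DMSO-only wells as negative · Timing – 6 h compound treatment, 37 °C · Measure – % activation vs tunicamycin · Technique – luminescence read with Steady-Glo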
MPTP inh = blocks calcium-induced mitochondrial swelling; isolated mouse mitochondria, Ca2+ swelling absorbance, 30 min; inhibition, % at 10 µM; hit rate 1.4% among 360,000;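 active = inhibition of 50% or more, scaled per plate between neutral and stimulator controls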;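 also: 0% = DMSO wells given calcium and 100% = 1 mM EGTA wells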
* = called active by the depositor; . = not tested or not shown. This is a sample that favours compounds with a hit; in the whole collection about 5.6% have one here.

SMILES	aDG glyco up	GRIN3A LBD mod	XBP1 UPR activ	CHOP inh	CHOP UPR activ	MPTP inh
Cc1cccc(NS(=O)(=O)c2ccc(C(=O)N3CCCC3)cc2)c1C	0	19*	-1	.	0	2
N#CCCN(C(=O)COC(=O)CNC(=O)c1cccs1)c1ccc(F)cc1	0	0	2	.	0	-1
CC1CCc2cc(F)cc3c(O)c(C(=O)NCC4CCCO4)c(=O)n1c23 (stereo not given)	0	6	-2	77*	-2	-9
CCCCCc1cc(=O)oc2c(C(CCN3CCCC(C)C3)c3ccc(N(C)C)cc3)c(OC)cc(OC)c12 (stereo not given)	-1	-1	22	84*	20	4
CC(C)(C)[C@H]1C=C(C(=O)Nc2ccccc2)O[C@@H](OCCCCO)C1	0	-1	0	.	2	-2
COc1cc(NC(=O)c2ccc(NS(=O)(=O)c3c(C)noc3C)cc2)cc(OC)c1	0	19*	-3	40	0	0
CCCC(=O)Nc1ccc2oc(-c3ccc(OC)c(Br)c3)nc2c1	0	2	8	96*	2	12
COc1ccc(-c2c(-c3cc(OC)cc(OC)c3)n(C)c3ccc(-c4ccc(OC)cc4F)cc23)cc1	0	1	-4	.	0	0
CCNC(=S)N1CCn2c(nc3ccccc32)C1	0	12*	-1	-2	1	0
CCOc1cc(/C=C/c2ccc3cccc([N+](=O)[O-])c3n2)cc(Cl)c1O	0	6	4	40	3	1
CCOC(=O)N1CCN(C(=O)C2COc3ccccc3O2)CC1 (stereo not given)	0	-1	0	-27	1	0
Cc1cc(N/N=C/c2cccc(F)c2)nc(NCc2ccccc2)n1	1	15*	1	-25	4	21
CCCn1c(N)c(C(=O)CN(C)CC(=O)Nc2c(C)cc(C)cc2C)c(=O)[nH]c1=O	0	-1	-1	.	-2	-1
COc1ccc2c(COC(=O)[C@H](C)NS(=O)(=O)c3ccccc3F)cc(=O)oc2c1	0	-1	-1	.	0	0
CCCC(=O)NC(c1cccs1)c1cc(Cl)c2cccnc2c1O (stereo not given)	0	-5	-1	75*	-1	2
CN(C)c1nc(N/N=C\c2ccc(Cl)c([N+](=O)[O-])c2)nc(Nc2ccc(F)cc2)n1	0	30*	18	.	10	6
CCC1(C)Cc2ccccc2-c2nc(-c3ccccc3)oc(=O)c21 (stereo not given)	0	2	0	80*	1	3
CCOc1ccc(/C=C2\SC(=S)N(CCC(=O)O)C2=O)cc1	0	4	-6	84*	-8	4
CCCCCCC(=O)NNC(=O)c1c(O)c2ccccc2n(CC)c1=O	0	-1	-2	93*	-1	2
O=C(C[n+]1ccc2ccccc2c1)c1ccc2ccc3ccccc3c2c1	0	.	.	.	.	1
CC(=O)N1CCN(C2c3cccc4cccc(c34)C2NS(=O)(=O)c2ccccc2)CC1 (stereo not given)	0	0	-4	-1	0	-1
CCc1nc2ccc(C(=O)NCCc3ccccn3)cn2c1N(C)CCC(C)C	0	.	.	.	.	3
COc1ccc(NC(C)=O)cc1S(=O)(=O)N1CC=C(c2ccccc2)CC1	0	3	-3	.	0	-1
Fc1ccc2cnc(CCO[C@H]3CCCCO3)cc2c1	0	0	-4	.	-2	0
Cc1sc2nc(SCC(=O)c3cccs3)n(Cc3ccco3)c(=O)c2c1C	0	11*	-1	-10	0	0
SMILES	aDG glyco up	GRIN3A LBD mod	XBP1 UPR activ	CHOP inh	CHOP UPR activ	MPTP inh
Cc1nc2nc(-c3ccc(F)cc3)cn2nc1C	0	2	-8	.	-2	-1
COc1cccc(/C=N/NC(=O)c2ccc(OCc3cccc(Br)c3)cc2)c1	4	29*	-1	3	1	28
Nc1ncnc2c1ncn2[C@@H]1O[C@H](COP(=O)(O)OP(=O)(O)OP(=O)(O)OP(=O)(O)OC[C@@H]2O[C@H](n3cnc4c(N)ncnc43)C(O)[C@@H]2O)[C@H](O)C1O (stereo not given in full)	.	.	.	19	.	.
Cn1c(=O)c2[nH]c(Cc3cccc4ccccc34)nc2n(C)c1=O	1	2	.	.	.	0
CCOC(=O)C1CCN(C(=O)Cn2ncc3c([nH]c4ccccc43)c2=O)CC1	0	13*	-1	.	3	0
Cc1cccc(-c2nnc(SCc3cc(=O)[nH]c4ccccc34)n2C)c1	0	2	2	-27	-2	2
O=C(NCc1ccc(F)cc1F)[C@@H]1CCCN1C(=O)[C@@H]1CCCN1C(=O)c1ccc(Cl)cc1	0	.	.	.	.	2
O=[N+]([O-])c1cccc2ccc(/C=C/c3ccc(C(F)(F)F)cc3)nc12	-1	17*	2	1	-1	2
COc1cc(OC)cc(C(=O)NN(CCC#N)C2=NS(=O)(=O)c3ccccc32)c1	0	-1	-3	.	-2	-1
Cc1ccc2nc(N3CCN(Cc4nnnn4Cc4ccccc4)CC3)c(C#N)cc2c1	0	-2	-3	92*	0	-3
CCOc1ccccc1NC(=O)C1C(c2ccccc2)C1(Cl)Cl (stereo not given)	0	.	.	.	.	1
S=C(Nc1ccc(Cl)c(Cl)c1)N1CCCC1	0	-2	1	.	4	0
COC(=O)Cn1c(=NC(=O)C(C)C)sc2c(C)cc(C)cc21	0	20*	-2	49	-1	-1
C/C=C/C(=O)OCC(=O)Nc1cc(-c2cc(C)c(C)cc2C)nn1-c1ccccc1	0	-3	-3	39	-2	4
COc1ccc(/C=C2\SC(=S)N(Cc3cccnc3)C2=O)cc1C	0	-1	1	88*	3	0
CCc1cc2ccc(OC)cc2nc1SCC(=O)NNC(C)=O	0	-2	1	5	-1	-2
Cc1cc(NC(=O)CSC2=NCCS2)no1	0	1	2	22	-2	0
CS(=O)(=O)N(Cc1ccc(C(=O)NN=C2CCCC2)cc1)c1ccccc1	0	-1	1	17	-1	0
COC(=O)c1[nH]c2cc(OC)ccc2c1NC(=O)CN1CCN(c2cccc(C)c2)C(C)C1 (stereo not given)	1	-3	2	89*	0	2
Cc1csc(NC(C)c2nc3cc(Cl)c(Cl)cc3n2CCCO)n1 (stereo not given)	0	-3	-3	.	-1	0
COc1ccc(NC2CCCN(C(=O)CCOc3ccccc3)C2)cc1 (stereo not given)	0	0	-2	.	0	1
CCCc1cc(=O)oc2cc(C)cc(OCC(=O)Nc3cccnc3)c12	0	-3	-3	.	-2	1
CCN(CC)c1ccc(NC(=O)COC(=O)COc2ccccc2[N+](=O)[O-])cc1	0	-21	-1	17	5	0
CC(=O)c1ccc(N2CCN(C(=O)Nc3ccc(Cl)cc3)CC2)cc1	1	0	-2	-13	-1	1
